Data reported in PubChem BioAssay AID652011 (Sanford-Burnham Center for Chemical Genomics, 2013).
Several values for one entry are separate records, joined by “and”; a condition that tells them apart may be missing. Equal values may be shown once.

target: Endothelial PAS domain-containing protein 1 (Homo sapiens) (UniProt Q99814); test: HIF reporter inhibition across pancreatic and renal lines – cell-based, luminescence, MIAPaCa-2, 786-0, panel, SAR follow-up (AID 652011); conditions: MIAPaCa-2/PANC HIF reporter, luciferase luminescence, desferoxamine, overnight, HIF2a PANC, run 2; at 99 µM (top of the series)
Sequence (Q99814 whole entry, looked up, the tested form may be a part): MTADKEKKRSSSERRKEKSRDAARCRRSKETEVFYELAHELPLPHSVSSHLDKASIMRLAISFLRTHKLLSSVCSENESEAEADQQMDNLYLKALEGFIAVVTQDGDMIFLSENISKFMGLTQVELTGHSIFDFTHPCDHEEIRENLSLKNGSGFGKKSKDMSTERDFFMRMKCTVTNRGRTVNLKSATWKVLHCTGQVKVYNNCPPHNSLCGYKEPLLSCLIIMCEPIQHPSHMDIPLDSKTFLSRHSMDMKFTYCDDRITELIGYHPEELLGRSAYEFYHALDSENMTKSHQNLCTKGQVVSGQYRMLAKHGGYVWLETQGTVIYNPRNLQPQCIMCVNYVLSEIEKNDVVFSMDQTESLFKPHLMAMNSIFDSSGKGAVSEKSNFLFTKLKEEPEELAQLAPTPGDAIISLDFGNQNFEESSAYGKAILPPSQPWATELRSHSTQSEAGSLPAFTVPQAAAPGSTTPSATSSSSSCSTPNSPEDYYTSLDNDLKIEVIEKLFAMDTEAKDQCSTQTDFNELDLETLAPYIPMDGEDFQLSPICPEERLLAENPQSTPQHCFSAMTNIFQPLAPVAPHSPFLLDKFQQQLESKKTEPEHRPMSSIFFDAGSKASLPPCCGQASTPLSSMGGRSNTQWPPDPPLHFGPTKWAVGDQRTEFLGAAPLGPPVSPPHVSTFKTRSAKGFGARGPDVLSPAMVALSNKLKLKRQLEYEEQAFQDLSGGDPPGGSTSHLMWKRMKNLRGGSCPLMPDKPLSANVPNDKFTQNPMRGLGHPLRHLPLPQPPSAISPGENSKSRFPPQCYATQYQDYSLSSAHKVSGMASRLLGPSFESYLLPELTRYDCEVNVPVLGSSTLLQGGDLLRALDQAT
Procedure, shortened: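 Probe or stimulus: desferoxamine stimulus; times: overnight seeding and compound exposure, 37 °C, 5% CO2, 10-min detection; signal: One-Glo luciferase luminescence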

**Q.** For `CCNC(=O)CCc1nc(-c2ccc(OCC)cc2)no1`, which inhibition is on record?
**A.** -15.1%

**Q.** `CNC(=O)CCc1nc(-c2ccc(OC)cc2)no1` was tested. Which inhibition did it give?
**A.** -21.8%

**Q.** For `CCNC(=O)CCc1nc(-c2ccc(C(C)(C)C)cc2)no1`, which inhibition is on record?
**A.** 84.7% and 55.9%

**Q.** `COC(=O)CCc1nc(-c2ccc(C(C)(C)C)cc2)no1` was tested. Which inhibition did it give?
**A.** 128%

**Q.** `CCc1ccc(-c2noc(CCC(=O)NC(C)CC)n2)cc1` (stereo unspecified) was tested. Which inhibition did it give?
**A.** -30.6%

**Q.** For `CC(C)(C)c1ccc(-c2noc(CCC(=O)N3CCCCC3)n2)cc1`, which inhibition is on record?
**A.** 106%

**Q.** For `CCNC(=O)CCc1nc(-c2c(Cl)cccc2Cl)no1`, which inhibition is on record?
**A.** 31.9%

**Q.** Which inhibition does the source give for `CCc1ccc(-c2noc(CCC(=O)NC(C)(C)C)n2)cc1` here?
**A.** -22.9%

**Q.** How did the inhibition turn out when `CCNC(=O)CCc1nc(-c2ccccc2C)no1` was run?
**A.** -1.15%

**Q.** `CCCNC(=O)CCc1nc(-c2ccc(C(C)(C)C)cc2)no1` was tested. Which inhibition did it give?
**A.** 73%

**Q.** For `CCc1ccc(-c2noc(CCC(=O)NC)n2)cc1`, which inhibition is on record?
**A.** -49.2%

**Q.** `C=CCNC(=O)CCc1nc(-c2ccc(C(C)(C)C)cc2)no1` was tested. Which inhibition did it give?
**A.** 82%

**Q.** How did the inhibition turn out when `CCN(CC)C(=O)CCc1nc(-c2ccc(C(C)(C)C)cc2)no1` was run?
**A.** 76.8% and 78.5%

**Q.** How did the inhibition turn out when `CCNC(=O)CCc1nc(-c2cccc(C)c2)no1` was run?
**A.** -15.7%

**Q.** How did the inhibition turn out when `O=C(CCc1nc(-c2ccccc2)no1)NC1CC1` was run?
**A.** 56.6%

**Q.** Which inhibition does the source give for `CCNC(=O)CCc1nc(-c2ccc(CC)cc2)no1` here?
**A.** -47%

**Q.** With `CCNC(=O)CCc1nc(-c2cccc(OC)c2)no1` as the molecule, how does the inhibition read?
**A.** -12.7%

**Q.** For `CCCCc1ccc(-c2noc(CCC(=O)NC(C)CC)n2)cc1` (stereo unspecified), which inhibition is on record?
**A.** 37.9%

**Q.** With `CC(C)(C)c1ccc(-c2noc(CCC(=O)NCc3ccco3)n2)cc1` as the molecule, how does the inhibition read?
**A.** 99.3% and 99%

**Q.** With `CC(C)(C)c1ccc(-c2noc(CCC(=O)NC3CC3)n2)cc1` as the molecule, how does the inhibition read?
**A.** 50%

**Q.** `CNC(=O)CCc1nc(-c2ccc(Cl)cc2)no1` was tested. Which inhibition did it give?
**A.** -17.8%

**Q.** `CC(C)(C)c1ccc(-c2noc(CCC(=O)O)n2)cc1` was tested. Which inhibition did it give?
**A.** 124%

**Q.** For `CC(C)c1ccc(-c2noc(CCC(=O)NC3CC3)n2)cc1`, which inhibition is on record?
**A.** 26.7%

**Q.** How did the inhibition turn out when `CC(C)(C)c1ccc(-c2noc(CCC(=O)Nc3cccnc3)n2)cc1` was run?
**A.** 126%

**Q.** `CCCCc1ccc(-c2noc(CCC(=O)NC(C)(C)C)n2)cc1` was tested. Which inhibition did it give?
**A.** 89%

**Q.** How did the inhibition turn out when `CCOc1ccc(-c2noc(CCC(=O)O)n2)cc1` was run?
**A.** 109%

**Q.** With `CCNC(=O)CCc1nc(-c2cccc(F)c2)no1` as the molecule, how does the inhibition read?
**A.** -6.32%

**Q.** `CCOc1ccc(-c2noc(CCC(=O)NC)n2)cc1` was tested. Which inhibition did it give?
**A.** 112%

**Q.** How did the inhibition turn out when `CC(C)(C)c1ccc(-c2noc(CCC(=O)NCC3CCCO3)n2)cc1` (stereo unspecified) was run?
**A.** 16.7%

**Q.** With `CN(C)C(=O)CCc1nc(-c2ccc(C(C)(C)C)cc2)no1` as the molecule, how does the inhibition read?
**A.** 42.5% and -5.18%

**Q.** `COc1cccc(NC(=O)CCc2nc(-c3ccc(C(C)(C)C)cc3)no2)c1` was tested. Which inhibition did it give?
**A.** 131%
